Reference: ChEMBL document CHEMBL5325511, “Discovery of N-(4-(Aminomethyl)phenyl)-5-methylpyrimidin-2-amine Derivatives as Potent and Selective JAK2 Inhibitors” (ACS Med Chem Lett, 2023)
Active and inactive are the calls of the source. No cut-off for these calls is given here.

Tests used:
[1] = biological target: Tyrosine-protein kinase JAK2 (Mus musculus, UniProt Q62120, V617F); assay: Inhibition of JAK2 V617F mutant in mouse BaF3 cells; assay type: cell-based
How it was run: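 Cell proliferation assay. IC50 is the concentration that inhibits proliferation by 50%, taken from dose–response curves. Mean ± SEM of at least three independent experiments.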

BaF3 [2] = assay: Induction of cell cycle arrest in mouse BaF3 cells harbouring JAK2 […] mutant assessed as accumulation of cells at G0/G1 phase at 16 nM incubated for 24 hrs by propidium iodide staining based flow cytometry analysis (reference value: 56.85 %); assay type: functional
BaF3 [3] = assay: Induction of cell cycle arrest in mouse BaF3 cells harbouring JAK2 […] mutant assessed as accumulation of cells at G2/M phase at 0.5 nM incubated for 24 hrs by propidium iodide staining based flow cytometry analysis (reference value: 9.34 %); assay type: functional
BaF3 [4] = assay: Induction of cell cycle arrest in mouse BaF3 cells harbouring JAK2 […] mutant assessed as accumulation of cells at G2/M phase at 2 nM incubated for 24 hrs by propidium iodide staining based flow cytometry analysis (reference value: 9.34 %); assay type: functional
BaF3 [5] = assay: Induction of cell cycle arrest in mouse BaF3 cells harbouring JAK2 […] mutant assessed as accumulation of cells at G0/G1 phase at 4 nM incubated for 24 hrs by propidium iodide staining based flow cytometry analysis (reference value: 56.85 %); assay type: functional
BaF3 [6] = assay: Induction of cell cycle arrest in mouse BaF3 cells harbouring JAK2 […] mutant assessed as accumulation of cells at G2/M phase at 4 nM incubated for 24 hrs by propidium iodide staining based flow cytometry analysis (reference value: 9.34 %); assay type: functional
BaF3 [7] = assay: Induction of cell cycle arrest in mouse BaF3 cells harbouring JAK2 […] mutant assessed as accumulation of cells at G2/M phase at 8 nM incubated for 24 hrs by propidium iodide staining based flow cytometry analysis (reference value: 9.34 %); assay type: functional
BaF3 [8] = assay: Induction of cell cycle arrest in mouse BaF3 cells harbouring JAK2 […] mutant assessed as accumulation of cells at S phase at 8 nM incubated for 24 hrs by propidium iodide staining based flow cytometry analysis (reference value: 33.80 %); assay type: functional
BaF3 [9] = assay: Induction of cell cycle arrest in mouse BaF3 cells harbouring JAK2 […] mutant assessed as accumulation of cells at S phase at 16 nM incubated for 24 hrs by propidium iodide staining based flow cytometry analysis (reference value: 33.80 %); assay type: functional
BaF3 [10] = assay: Induction of apoptosis in mouse BaF3 cells harbouring JAK2 V617F mutant assessed as viable cells at 20 nM incubated for 24 hrs by Annexin V / propidium iodide staining based flow cytometry analysis (reference value: 72.8 %); assay type: functional; conditions: read-out: Activity
How it was run: (§1)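 Ba/F3 JAK2V617F cells exposed to compound at 20, 40, 80, 160 and 320 nM, then analysed for apoptosis by flow cytometry. Significance vs control by Dunnett's t test.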

BaF3 [11] = assay: Induction of apoptosis in mouse BaF3 cells harbouring JAK2 V617F mutant assessed as early apoptotic cells at 20 nM incubated for 24 hrs by Annexin V / propidium iodide staining based flow cytometry analysis (reference value: 14.4 %); assay type: functional; how it was run: as §1
BaF3 [12] = assay: Induction of apoptosis in mouse BaF3 cells harbouring JAK2 V617F mutant assessed as late apoptotic cells at 20 nM incubated for 24 hrs by Annexin V / propidium iodide staining based flow cytometry analysis (reference value: 12.2 %); assay type: functional; how it was run: as §1
BaF3 [13] = assay: Induction of apoptosis in mouse BaF3 cells harbouring JAK2 V617F mutant assessed as viable cells at 40 nM incubated for 24 hrs by Annexin V / propidium iodide staining based flow cytometry analysis (reference value: 72.8 %); assay type: functional; conditions: read-out: Activity; how it was run: as §1
BaF3 [14] = assay: Induction of apoptosis in mouse BaF3 cells harbouring JAK2 V617F mutant assessed as late apoptotic cells at 40 nM incubated for 24 hrs by Annexin V / propidium iodide staining based flow cytometry analysis (reference value: 12.2 %); assay type: functional; how it was run: as §1
BaF3 [15] = assay: Induction of apoptosis in mouse BaF3 cells harbouring JAK2 V617F mutant assessed as viable cells at 80 nM incubated for 24 hrs by Annexin V / propidium iodide staining based flow cytometry analysis (reference value: 72.8 %); assay type: functional; conditions: read-out: Activity; how it was run: as §1
BaF3 [16] = assay: Induction of apoptosis in mouse BaF3 cells harbouring JAK2 V617F mutant assessed as early apoptotic cells at 160 nM incubated for 24 hrs by Annexin V / propidium iodide staining based flow cytometry analysis (reference value: 14.4 %); assay type: functional; how it was run: as §1
BaF3 [17] = assay: Induction of apoptosis in mouse BaF3 cells harbouring JAK2 V617F mutant assessed as necrotic cells at 160 nM incubated for 24 hrs by Annexin V / propidium iodide staining based flow cytometry analysis (reference value: 0.64 %); assay type: functional; how it was run: as §1
BaF3 [18] = assay: Induction of apoptosis in mouse BaF3 cells harbouring JAK2 V617F mutant assessed as viable cells at 320 nM incubated for 24 hrs by Annexin V / propidium iodide staining based flow cytometry analysis (reference value: 72.8 %); assay type: functional; conditions: read-out: Activity; how it was run: as §1
BaF3 [19] = assay: Induction of apoptosis in mouse BaF3 cells harbouring JAK2 V617F mutant assessed as early apoptotic cells at 320 nM incubated for 24 hrs by Annexin V / propidium iodide staining based flow cytometry analysis (reference value: 14.4 %); assay type: functional; how it was run: as §1
BaF3 [20] = assay: Induction of apoptosis in mouse BaF3 cells harbouring JAK2 V617F mutant assessed as late apoptotic cells at 320 nM incubated for 24 hrs by Annexin V / propidium iodide staining based flow cytometry analysis (reference value: 12.2 %); assay type: functional; how it was run: as §1
BaF3 [21] = assay: Induction of apoptosis in mouse BaF3 cells harbouring JAK2 V617F mutant assessed as necrotic cells at 320 nM incubated for 24 hrs by Annexin V / propidium iodide staining based flow cytometry analysis (reference value: 0.64 %); assay type: functional; how it was run: as §1
[22] = Selectivity ratio of IC50 for JAK3 (unknown origin) to IC50 for JAK2 (unknown origin)
[23] = Selectivity ratio of IC50 for FLT3 (unknown origin) to IC50 for JAK2 (unknown origin)
[24] = biological target: Tyrosine-protein kinase JAK1 (Homo sapiens, UniProt P23458); assay: Inhibition of JAK1 (unknown origin) in presence of Mg/ATP mixture by [gamma p33]-ATP based radiometric assay
Tyrosine-protein kinase JAK1, sequence (P23458 whole entry): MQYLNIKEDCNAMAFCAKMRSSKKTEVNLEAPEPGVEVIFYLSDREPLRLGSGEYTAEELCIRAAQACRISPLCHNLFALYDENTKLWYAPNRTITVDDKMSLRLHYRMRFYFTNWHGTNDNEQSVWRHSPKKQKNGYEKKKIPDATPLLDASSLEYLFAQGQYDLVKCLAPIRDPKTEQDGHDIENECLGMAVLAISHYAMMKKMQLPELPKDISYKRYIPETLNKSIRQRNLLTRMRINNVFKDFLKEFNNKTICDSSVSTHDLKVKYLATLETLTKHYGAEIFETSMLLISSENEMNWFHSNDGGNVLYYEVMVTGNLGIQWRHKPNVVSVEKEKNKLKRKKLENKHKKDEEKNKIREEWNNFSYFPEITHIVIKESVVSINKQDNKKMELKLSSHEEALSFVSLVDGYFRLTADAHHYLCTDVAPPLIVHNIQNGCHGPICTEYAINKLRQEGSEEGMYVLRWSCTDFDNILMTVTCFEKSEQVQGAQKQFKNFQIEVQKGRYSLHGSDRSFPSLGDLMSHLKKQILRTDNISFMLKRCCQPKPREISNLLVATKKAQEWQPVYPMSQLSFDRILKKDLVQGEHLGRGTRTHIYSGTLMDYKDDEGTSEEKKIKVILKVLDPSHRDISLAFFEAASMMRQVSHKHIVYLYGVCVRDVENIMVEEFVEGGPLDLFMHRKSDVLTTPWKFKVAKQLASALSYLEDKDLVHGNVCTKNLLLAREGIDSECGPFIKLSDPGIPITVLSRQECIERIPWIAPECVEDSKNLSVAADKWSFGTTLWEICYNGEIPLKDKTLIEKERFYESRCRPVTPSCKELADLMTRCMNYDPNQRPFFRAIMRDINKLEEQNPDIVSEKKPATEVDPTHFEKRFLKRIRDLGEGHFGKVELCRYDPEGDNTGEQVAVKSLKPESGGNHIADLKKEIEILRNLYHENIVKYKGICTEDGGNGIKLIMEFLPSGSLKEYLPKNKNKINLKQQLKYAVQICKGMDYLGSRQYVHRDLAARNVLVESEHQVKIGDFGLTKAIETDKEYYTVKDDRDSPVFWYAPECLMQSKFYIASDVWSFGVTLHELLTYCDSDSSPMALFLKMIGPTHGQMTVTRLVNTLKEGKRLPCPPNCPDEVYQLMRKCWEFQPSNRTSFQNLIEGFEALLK
How it was run: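 IC50 values determined by Eurofins Discovery.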

[25] = Half life in Sprague-Dawley rat at 5 mg/kg, po measured upto 24 hrs by LC-MS/MS analysis; assay type: ADME, organism-based; conditions: in vivo, po, 5 mg/kg, 24 h
How it was run: (§2)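 Sprague–Dawley rats, n = 5, dosed at 5 mg/kg as a solution in 2% ethanol and 1% Tween 80, pH 5.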

[26] = Clearance in Sprague-Dawley rat at 5 mg/kg, po measured upto 24 hrs by LC-MS/MS analysis; assay type: ADME, organism-based; conditions: in vivo; how it was run: as §2
[27] = biological target: Tyrosine-protein kinase Lck (Homo sapiens) (UniProt P06239); assay: Inhibition of LCK (unknown origin)
Tyrosine-protein kinase Lck (Homo sapiens), sequence (P06239 2-509 limits assumed): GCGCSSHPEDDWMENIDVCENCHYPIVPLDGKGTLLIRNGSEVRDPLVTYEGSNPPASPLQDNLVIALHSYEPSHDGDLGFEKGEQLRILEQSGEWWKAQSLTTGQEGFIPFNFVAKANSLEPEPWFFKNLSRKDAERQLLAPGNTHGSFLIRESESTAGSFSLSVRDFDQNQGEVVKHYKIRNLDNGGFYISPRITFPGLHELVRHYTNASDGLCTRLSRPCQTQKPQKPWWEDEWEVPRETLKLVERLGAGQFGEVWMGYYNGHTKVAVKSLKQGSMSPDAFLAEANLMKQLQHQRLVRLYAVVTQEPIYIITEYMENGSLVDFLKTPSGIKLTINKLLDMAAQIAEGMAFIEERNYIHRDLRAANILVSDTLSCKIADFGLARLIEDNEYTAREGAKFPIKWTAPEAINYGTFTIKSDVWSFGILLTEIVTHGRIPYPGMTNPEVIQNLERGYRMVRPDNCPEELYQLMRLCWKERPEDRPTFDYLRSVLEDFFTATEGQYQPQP
How it was run: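 Kinase panel profiling (KinaseProfile, run by an outside contractor). The inhibitor was tested at 1 μM in duplicate against DMSO control. The value is % control, the percentage of kinase activity remaining.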

Tyrosine-protein kinase JAK2, sequence (Q62120 as listed by the source V617F): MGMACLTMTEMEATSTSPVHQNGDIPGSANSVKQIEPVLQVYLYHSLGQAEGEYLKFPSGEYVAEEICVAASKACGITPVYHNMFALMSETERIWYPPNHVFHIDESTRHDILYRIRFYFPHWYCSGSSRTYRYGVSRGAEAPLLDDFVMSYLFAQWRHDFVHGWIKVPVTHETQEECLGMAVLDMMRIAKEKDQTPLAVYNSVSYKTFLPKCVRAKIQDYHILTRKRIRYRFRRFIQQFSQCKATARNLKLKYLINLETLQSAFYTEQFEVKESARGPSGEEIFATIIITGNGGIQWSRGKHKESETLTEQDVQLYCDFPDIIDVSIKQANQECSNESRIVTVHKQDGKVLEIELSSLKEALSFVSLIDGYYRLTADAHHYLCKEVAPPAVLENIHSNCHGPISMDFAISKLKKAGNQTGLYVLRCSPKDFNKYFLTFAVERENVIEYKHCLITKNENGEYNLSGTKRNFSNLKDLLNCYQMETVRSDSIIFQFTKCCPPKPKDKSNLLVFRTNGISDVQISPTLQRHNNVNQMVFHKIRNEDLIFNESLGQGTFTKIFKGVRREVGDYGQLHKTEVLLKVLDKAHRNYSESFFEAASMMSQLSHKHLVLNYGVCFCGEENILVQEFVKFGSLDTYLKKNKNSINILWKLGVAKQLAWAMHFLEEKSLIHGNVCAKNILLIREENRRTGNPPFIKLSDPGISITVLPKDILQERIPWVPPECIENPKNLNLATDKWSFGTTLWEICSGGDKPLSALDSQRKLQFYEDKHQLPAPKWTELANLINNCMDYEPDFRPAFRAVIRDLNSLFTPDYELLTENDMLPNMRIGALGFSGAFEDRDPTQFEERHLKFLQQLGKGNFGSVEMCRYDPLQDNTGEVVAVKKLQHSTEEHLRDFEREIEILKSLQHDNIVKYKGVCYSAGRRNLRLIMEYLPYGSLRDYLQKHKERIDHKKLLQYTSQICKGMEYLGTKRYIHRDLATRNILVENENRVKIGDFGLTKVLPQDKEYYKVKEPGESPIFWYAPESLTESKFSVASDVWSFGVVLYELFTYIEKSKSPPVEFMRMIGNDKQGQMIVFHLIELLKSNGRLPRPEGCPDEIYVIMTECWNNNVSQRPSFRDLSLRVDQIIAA

Compound | Activity (BaF3 [2]) | Activity (BaF3 [3]) | Activity (BaF3 [4]) | Activity (BaF3 [5]) | Activity (BaF3 [6]) | Activity (BaF3 [7]) | Activity (BaF3 [8]) | Activity (BaF3 [9]) | viability at 0.02 µM (BaF3 [10]) | Activity (BaF3 [11]) | Activity (BaF3 [12]) | viability at 0.04 µM (BaF3 [13]) | Activity (BaF3 [14]) | viability at 0.08 µM (BaF3 [15]) | Activity (BaF3 [16]) | Activity (BaF3 [17]) | viability at 0.32 µM (BaF3 [18]) | Activity (BaF3 [19]) | Activity (BaF3 [20]) | Activity (BaF3 [21]) | other results
Cc1cnc(Nc2ccc3c(c2)CCN(C(=O)/C=C/CN(C)C)C3)nc1-c1cnn(C(C)C)c1 | 59.42% | 9.64% | 15.52% | 57.34% | 9.33% | 8.98% | 32.2% | 31.63% | 68.6% | 18.4% | 12% | 61.1% | 15.6% | 38.8% | 48.1% | 1.89% | 14.3% | 47% | 35.2% | 3.48% | IC50 ([1]; baf3): 0.041 µM; Ratio IC50 [22]: 31; Ratio IC50 [23]: 20.7
C=CS(=O)(=O)NCc1ccc(Nc2ncc(C)c(-c3cnn(C(C)C)c3)n2)cc1 | 69.31% | 9.03% | 8.29% | 62.95% | 7.62% | 8.38% | 27.77% | 20.76% | 53.7% | 24.7% | 20% | 44.1% | 26.2% | 22.3% | 37.5% | 3.8% | 24.5% | 31% | 40.1% | 4.33% | IC50 [1]: 0.0253 µM; IC50 [24]: 0.193 µM; t1/2 [25]: 5.2 h; CL [26]: 17.7 L/h/kg; inhibition [27]: Active; Ratio IC50 [22]: 54.6; Ratio IC50 [23]: 93.4
